The values below come from ChEMBL document CHEMBL1156176, “Total synthesis, antiprotozoal and cytotoxicity activities of rhuschalcone VI and analogs” (Bioorg Med Chem, 2010).

For data set [1], the system named is Parabodo caudatus. Description: Antiprotozoal activity against Bodo caudatus hrs by MTT assay. The class given is functional, organism-based. As to conditions: TDE = time-dependent effect. An outline of the steps: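 B. caudatus adjusted to 1 × 10^5/mL in growth medium with penicillin/streptomycin/kanamycin, exposed 48 h at 37 °C/5% CO2 to serial dilutions (0.0001–1000 µg/mL final). MTT added for further 4 h, crystals dissolved in DMSO, absorbance 570 nm. LC50 (50% lethal concentration) from mean ± SD of triplicates.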

A short description of data set [2]: Cytotoxicity against BHK cells at 100 ug/ml after 48 hrs by MTT assay. The class given is cell-based, Mesocricetus auratus. The settings on record: hamster; for Activity: bhk, 48 h. An outline of the steps: (§1)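 BHK cells (DMEM/F10 1:1, 10% fetal calf serum, penicillin/streptomycin, 37 °C/5% CO2) at 1 × 10^5/mL, adhered overnight, exposed 48 h to serial dilutions (0.0001–100 µg/mL in figure). MTT for 4 h, DMSO solubilisation, A570; survival vs untreated cells; CC50 from triplicate means ± SD.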

Data set [3] has as its system Parabodo caudatus. Description: Antiprotozoal activity against Bodo caudatus after 48 hrs by MTT assay. The class given is functional. In outline:
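B. caudatus from culture in cereal grass medium diluted 1:1 with water plus E. coli DH5a, kept at 30 °C; adjusted to 1 × 10^5/mL with penicillin, streptomycin and kanamycin added; exposed 48 h to serial dilutions (final 0.0001–1000 µg/mL) at 37 °C/5% CO2; MTT added for 4 h, crystals dissolved in DMSO, A570 read; LC50 from triplicate determinations.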

Data set [4] deals with Parabodo caudatus. Put plainly: Antiprotozoal activity against Bodo caudatus at 0.6 mg/ml after 24 hrs by MTT assay. In kind it is functional. An outline of the steps: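 Bodo caudatus (maintained at 30 °C in cereal grass medium diluted 1:1 with water, fed E. coli DH5α, subcultured every 7–12 days); 10,000 protozoa per well with penicillin/streptomycin/kanamycin, exposed 24 h to 0.6 mg/mL final; CuSO4 at same concentration as positive control, 8% DMSO solvent control. MTT added, 2 h, DMSO-dissolved, A570 viability; triplicates; inhibition vs controls.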

A short description of data set [5]: Cytotoxicity against BHK cells after 48 hrs by MTT assay. In kind it is cell-based, Mesocricetus auratus. As to conditions: hamster. In outline: as §1

Molecules are shown by their SMILES. ≈ marks a conversion by molar mass, not a printed value.

In the case of `COc1cc(O)c(C(=O)/C=C/c2ccc(O)cc2)cc1-c1cc(/C=C/C(=O)c2ccc(O)cc2O)ccc1O`, the figures for the Activity result in data set [1], in data set [2] and in data set [4] were “tde”, “Non-toxic” and 75%, respectively. This compound also showed a 50% lethal concentration (LC50) in data set [3] of 118 µg/mL (≈ 226 µM).

As for `O=C(/C=C/c1ccc(O)c(-c2cc(C(=O)/C=C/c3ccc(O)cc3)c(O)cc2O)c1)c1ccccc1`, the results for the Activity result in data set [1], in data set [2] and in data set [4] were “tde”, “Non-toxic” and 75%, respectively. In data set [3], the 50% lethal concentration (LC50) was 20.6 µg/mL (≈ 43 µM).

With `CC(C)=CCc1c(O)ccc(C(=O)/C=C/c2ccc(O)cc2)c1O` [ISOBAVACHALCONE], the figures for the Activity result in data set [1] and in data set [4] were “tde” and 75%, respectively. The LC50 in data set [3] came to 4.36 µg/mL (≈ 13.4 µM). The CC50 at 48 h in data set [5] was 86.9 µg/mL (≈ 268 µM).

On to `O=C(/C=C/c1ccc(O)c(-c2cc(C(=O)/C=C/c3ccc(O)cc3)c(O)cc2O)c1)c1ccc(O)cc1O` [RHUSCHALCONE VI], for which the Activity entry is “tde” in data set [1] and 75% in data set [4]. The same compound gave a CC50 at 48 h in data set [2] (BHK cells) of 97.6 µg/mL (≈ 191 µM). For the same compound, the 50% lethal concentration (LC50) in data set [3] is 53.3 µg/mL (≈ 104 µM).
